Results on 38 compounds are retold here after ChEMBL document CHEMBL3871271, “Novel bis-arylalkylamines as myeloperoxidase inhibitors: Design, synthesis, and structure-activity relationship study” (Eur J Med Chem, 2016).

The nature of experiment [1]: Redox potential of compound in Ag/AgCl-NaCl containing phosphate buffer assessed as one electron redox potential at 1 10^-4M by cyclic voltammetric analysis. The method, boiled down: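 Cyclic voltammetry at 25 ± 2 °C in a three-electrode cell: glassy carbon working, platinum wire auxiliary, Ag/AgCl (3 M NaCl) reference. Inhibitor 1×10^-4 M in 0.1 M phosphate buffer pH 7.4. Single cycle at 100 mV s⁻¹. E°′ converted to NHE by adding +198 mV.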

The target in the next experiment is T1, Myeloperoxidase (Homo sapiens, UniProt P05164).
T1 sequence (P05164 whole entry): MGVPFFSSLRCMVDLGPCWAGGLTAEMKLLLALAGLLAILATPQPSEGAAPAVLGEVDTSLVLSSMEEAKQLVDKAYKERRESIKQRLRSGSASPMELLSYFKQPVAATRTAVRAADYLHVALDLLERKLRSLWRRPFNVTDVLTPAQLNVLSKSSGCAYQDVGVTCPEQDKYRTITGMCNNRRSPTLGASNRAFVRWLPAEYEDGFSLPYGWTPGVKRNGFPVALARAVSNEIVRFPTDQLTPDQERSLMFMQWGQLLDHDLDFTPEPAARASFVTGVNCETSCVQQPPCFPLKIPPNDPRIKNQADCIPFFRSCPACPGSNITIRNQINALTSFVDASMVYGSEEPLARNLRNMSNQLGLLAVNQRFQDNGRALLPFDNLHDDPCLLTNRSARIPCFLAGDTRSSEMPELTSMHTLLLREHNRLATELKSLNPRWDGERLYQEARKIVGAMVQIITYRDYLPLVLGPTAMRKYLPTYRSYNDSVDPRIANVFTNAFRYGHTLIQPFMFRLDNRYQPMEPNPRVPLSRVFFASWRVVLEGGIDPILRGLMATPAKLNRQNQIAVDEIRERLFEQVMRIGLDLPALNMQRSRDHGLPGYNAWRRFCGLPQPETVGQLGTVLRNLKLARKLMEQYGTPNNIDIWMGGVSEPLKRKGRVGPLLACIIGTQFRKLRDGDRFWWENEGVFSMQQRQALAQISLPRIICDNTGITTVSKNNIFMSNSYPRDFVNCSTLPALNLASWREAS
Nature of the experiment: Inhibition of MPO chlorination activity (unknown origin) assessed as taurine chloramine formation after 5 mins in presence of H2O2/Cl- by HTS method. The method, boiled down:
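Recombinant MPO (40 nM) in 10 mM phosphate buffer pH 7.4 with 300 mM NaCl and 15 mM taurine, inhibitor up to 20 μM, 37 °C. Started with H2O2 (100 μM), stopped after 5 min with catalase. Taurine chloramine read with thionitrobenzoic acid at 412 nm. IC50 taken from the concentration curve, no H2O2 = 100% inhibition, no inhibitor = 0%.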

The target of experiment [2] is Sodium-dependent serotonin transporter (Homo sapiens, UniProt P31645). Nature of the experiment: Inhibition of human SERT expressed in HEK293 cells assessed as reduction in [3]5-HT uptake. It is filed as cell-based. In a few lines:
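hSERT cDNA in pcDNA3.1, transfected into HEK-293 MSR cells (DMEM, 10% FCS, penicillin/streptomycin, 6 µg/mL Geneticin, 37 °C, 5% CO2). Cells detached with Versene and trypsin/EDTA and seeded into plates. [3H]5-HT uptake measured per an earlier described method, with HEK-293 MSR cells used in place of COS-1. Ki reported.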

Experiment [3] has as its target T2, Myeloperoxidase (Homo sapiens) (UniProt P05164).
T2 sequence (whole entry): T1 sequence (P05164 whole entry)
Nature of the experiment: Inhibition of human polymorphonuclear leukocyte MPO assessed as apparent bi-molecular rate constant for PorFe(4)=O radical reduction for 0.001 to 2.681 secs by stopped-flow spectroscopic analysis. In a few lines: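 Purified MPO (purity index A430/A280 ≥0.86) at 8 µM was premixed with 80 µM H2O2. Reaction in 200 mM phosphate, pH 7.4, 25 °C, 2% DMSO final. kobs taken as the mean of ≥3 runs. Second-order constant derived from the slope of kobs versus concentration.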

For the next experiment, the system named is HEK293. In words: Ratio of Ki for human SERT expressed in HEK293 cells to IC50 for MPO chlorination activity (unknown origin). The format is cell-based.
Experiment [4] addresses T2, Myeloperoxidase (Homo sapiens). Nature of the experiment: Inhibition of human polymorphonuclear leukocyte MPO assessed as ratio of apparent bi-molecular rate constant for PorFe(4)=O radical reduction to PorFe(4)-OH reduction by stopped-flow spectroscopic analysis.
For experiment [5] the target is unchanged. Nature of the experiment: Inhibition of human polymorphonuclear leukocyte MPO assessed as apparent bimolecular rate constant for PorFe(4)-OH reduction for 4.01 to 31.32 secs by stopped-flow spectroscopic analysis. In a few lines:
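Single-exponential fits gave kobs, as the mean of ≥3 runs, with substrate at least 5-fold over enzyme. Conditions were 200 mM phosphate, pH 7.4, 25 °C, 2% DMSO final. Apparent second-order constant taken from the slope of kobs versus concentration.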

One may read the IC50 as the concentration that inhibits the measured activity by half. The Ki is the dissociation constant of the complex between target and ligand, obtained from inhibition or displacement.

Sequence of Sodium-dependent serotonin transporter (P31645 whole entry): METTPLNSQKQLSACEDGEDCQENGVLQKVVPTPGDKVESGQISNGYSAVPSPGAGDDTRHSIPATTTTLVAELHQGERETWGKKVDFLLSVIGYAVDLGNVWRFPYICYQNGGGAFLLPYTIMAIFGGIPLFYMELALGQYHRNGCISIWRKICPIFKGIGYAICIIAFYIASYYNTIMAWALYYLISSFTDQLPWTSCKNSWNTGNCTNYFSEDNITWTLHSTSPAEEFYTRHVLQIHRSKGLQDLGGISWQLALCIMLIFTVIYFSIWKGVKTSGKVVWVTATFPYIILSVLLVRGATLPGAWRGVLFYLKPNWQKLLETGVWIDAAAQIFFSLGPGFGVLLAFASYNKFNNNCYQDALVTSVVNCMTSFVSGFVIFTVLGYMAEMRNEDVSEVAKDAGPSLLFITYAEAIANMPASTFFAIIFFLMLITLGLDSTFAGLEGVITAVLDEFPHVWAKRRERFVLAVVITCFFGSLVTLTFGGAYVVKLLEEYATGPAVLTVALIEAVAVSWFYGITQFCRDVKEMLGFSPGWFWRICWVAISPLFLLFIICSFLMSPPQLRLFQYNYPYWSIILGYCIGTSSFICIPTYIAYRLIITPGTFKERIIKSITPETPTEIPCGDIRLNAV

For the compound `Oc1ccccc1CNCCc1ccccc1F`, the Activity in experiment [1] came out at 948 mV. Further, the IC50 on Myeloperoxidase turned out to be 670 nM.
In the same order, the values of `COc1ccccc1CCCNCc1ccccc1O` are 871 mV and 2500 nM.
In the same order, the values of `Oc1ccccc1CNCCc1ccccc1` are 973 mV and 700 nM.
As to `c1ccc(CCNCc2ccccc2)cc1`, the Activity in experiment [1] was greater than 1.2 V.
As to `COc1ccccc1CCNCc1ccccc1`, the Activity in experiment [1] is greater than 1.2 V.
The same measure, in the same setting: for `c1ccc(CCCNCc2ccccc2)cc1` the value was greater than 1.2 V; for `COc1ccccc1CCCNCc1ccccc1`, greater than 1.2 V.
Take `Oc1ccccc1CCCNCc1ccc(F)cc1`: the Activity in experiment [1] came to 869 mV. Moreover, the IC50 at Myeloperoxidase stood at 490 nM.
As to `c1ccc(CN2CCCN(Cc3ccccc3)C2)cc1`, the Activity in experiment [1] is greater than 1.2 V.
Still for that read-out and setting: in the case of `COc1ccccc1CCCNCc1ccc(F)cc1` it was greater than 1.2 V; in that of `O=C1N(Cc2ccccc2)CCCN1Cc1ccccc1`, greater than 1.2 V.
As to `Fc1cccc(CN2CCN(Cc3cccc(F)c3)CC2)c1`, the Activity in experiment [1] was 1060 mV. The IC50 on Myeloperoxidase was greater than 10000 nM.
In the same order, the values of `Oc1ccccc1CNCCCc1ccccc1` are 928 mV and 1200 nM.
In the same order, the values of `Oc1ccccc1CCNCc1ccccc1O` are 870 mV and 650 nM.
As to `COc1ccccc1CCNCc1ccccc1O`, the Activity in experiment [1] amounted to 907 mV. The IC50 on Myeloperoxidase was 1850 nM.
For `Oc1ccccc1CCCNCc1ccccc1O`, in experiment [2], the Ki came out at 11000 nM. Besides, the figures for the Kapp in experiment [3] and in experiment [5] were 1.5 ×10⁶ /M/s and 4.8 ×10³ /M/s, respectively. Moreover, the Activity in experiment [1] was 844 mV. The Ratio turned out to be 31.4 in the experiment with HEK293 and 313 in experiment [4]. Further, the IC50 at Myeloperoxidase came to 350 nM.
Consider `Fc1ccc2[nH]cc(CCCNCc3ccccc3)c2c1`, for which, in experiment [2], the Ki amounted to 50 nM. Besides, in the experiment on HEK293, the Ratio is 4.1.
In the case of `Oc1ccccc1CNCCc1c[nH]c2ccc(F)cc12`, the Activity in experiment [1] is 902 mV. Further, the half-maximal inhibitory concentration (IC50) on Myeloperoxidase worked out at 85 nM.
In the case of `Oc1ccccc1CCCNCc1ccccc1F`, in experiment [2], the Ki turned out to be 14000 nM. In addition, the Kapp in experiment [3] worked out at 5.7 ×10⁶ /M/s; in experiment [5], 1.4 ×10³ /M/s. For the same compound, in experiment [1], the Activity was determined as 833 mV. Moreover, the figures for the Ratio (in the experiment on HEK293; in experiment [4]) were 51.8 and 4070, respectively. Moreover, the IC50 at Myeloperoxidase stood at 270 nM.
For the compound `Oc1ccccc1CNCCCc1ccccc1F`, the Activity in experiment [1] was 902 mV. Besides, on Myeloperoxidase, the IC50 amounted to 370 nM.
Consider `COc1ccccc1CCNCc1cccc(F)c1`, for which, in experiment [1], the Activity is greater than 1.2 V.
With `Oc1ccccc1CCNCc1ccc(F)cc1`, the Activity in experiment [1] was 865 mV. Moreover, the IC50 at Myeloperoxidase was found to be 1160 nM.
In the case of `COc1ccccc1CCCNCc1cccc(F)c1`, the Activity in experiment [1] is greater than 1.2 V.
As to `Oc1ccccc1CC1CCCNC1` (centres undefined), the Activity in experiment [1] worked out at 960 mV. Besides, on Myeloperoxidase, the IC50 was greater than 10000 nM.
In the same order, the values of `Oc1ccccc1CN1CCCCC1` are 953 mV and greater than 10000 nM.
On to `c1ccc(CN2CCN(Cc3ccccc3)CC2)cc1`, for which, in experiment [1], the Activity was 996 mV. The IC50 at Myeloperoxidase was greater than 10000 nM.
For `COc1ccccc1CCCNCc1ccccc1F`, the Activity in experiment [1] was greater than 1.2 V.
For the compound `Oc1ccccc1CCNCc1ccccc1`, the Activity in experiment [1] turned out to be 897 mV. For the same compound, the IC50 at Myeloperoxidase was determined as 2700 nM.
The corresponding values for `Fc1ccccc1CN1CCN(Cc2ccccc2F)CC1` are 1100 mV and greater than 10000 nM.
For `COc1ccccc1CCNCc1ccc(F)cc1`, the Activity in experiment [1] was greater than 1.2 V.
Consider `Oc1ccccc1CCCNCc1ccccc1`, for which the Activity in experiment [1] worked out at 825 mV. For the same compound, at Myeloperoxidase, the IC50 is 360 nM.
In the same order, the values of `Oc1ccccc1CCCNCc1cccc(F)c1` are 820 mV and 370 nM.
For `Oc1ccccc1CCNCc1cccc(F)c1`, the Activity in experiment [1] is 807 mV. On Myeloperoxidase, the IC50 worked out at 660 nM.
With `Oc1ccccc1CNCCCc1c[nH]c2ccc(F)cc12`, the Ki in experiment [2] is 800 nM. In addition, the values for the Kapp in experiment [3] and in experiment [5] were 1.4 ×10⁷ /M/s and 3.5 ×10³ /M/s, respectively. In addition, the Activity in experiment [1] is 872 mV. Further, the Ratio with HEK293 is 14.8; in experiment [4], 4000. On Myeloperoxidase, the IC50 came out at 54 nM.
`Oc1ccccc1CCNCc1ccccc1F`: the Activity in experiment [1] came to 856 mV. On Myeloperoxidase, the IC50 was 700 nM.
Regarding `COc1ccccc1CCNCc1ccccc1F`, the Activity in experiment [1] was greater than 1.2 V.
On to `Fc1ccc(CN2CCN(Cc3ccc(F)cc3)CC2)cc1`, for which the Activity in experiment [1] was 1020 mV. At Myeloperoxidase, the IC50 is greater than 10000 nM.
On to `Oc1ccccc1CN1CCN(Cc2ccccc2O)CC1`, for which, in experiment [1], the Activity came out at 1070 mV. Besides, the IC50 at Myeloperoxidase was 1400 nM.
